# Rows were chosen to be rich in hits. Some 6.7% of all compounds tested hit in one or more screens of this group.
# Beta cell apopt: blocks beta cell apoptosis | 0.8% of 300,000 active | INS-1E cytokine-induced death, ATP luminescence, 48 h; percent of positive-control rescue, neutral wells zero | protection from apoptosis, % (concentration not given with the values);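 active = Every replicate reaches about 75%, or at least half do and their mean reaches it too, limit read from the data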;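 also: higher means more ATP so stronger rescue from cytokine killing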
# NR3A LBD binder: modulates the human NR3A ligand-binding domain; Tm shift relative to glycine control, % at 25 µM; 2.5% of 340,000 active; NR3A LBD differential scanning fluorimetry, Tm shift; 0% = protein alone, 100% = glycine-bound protein;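 active = melting temperature shift of at least 10% of the positive control shift, at one fixed dose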
# PREPL inh: inhibitors of human prolyl oligopeptidase-like enzyme PREPL | Q4J6C6 | recombinant PREPL, fluorescence polarization activity-based probe | inhibition, % at 5.96 µM | 0.68% of 320,000 active | AID 2751; in the data active = inhibition above about 43%
# Target sequence (Q4J6C6 whole entry, looked up): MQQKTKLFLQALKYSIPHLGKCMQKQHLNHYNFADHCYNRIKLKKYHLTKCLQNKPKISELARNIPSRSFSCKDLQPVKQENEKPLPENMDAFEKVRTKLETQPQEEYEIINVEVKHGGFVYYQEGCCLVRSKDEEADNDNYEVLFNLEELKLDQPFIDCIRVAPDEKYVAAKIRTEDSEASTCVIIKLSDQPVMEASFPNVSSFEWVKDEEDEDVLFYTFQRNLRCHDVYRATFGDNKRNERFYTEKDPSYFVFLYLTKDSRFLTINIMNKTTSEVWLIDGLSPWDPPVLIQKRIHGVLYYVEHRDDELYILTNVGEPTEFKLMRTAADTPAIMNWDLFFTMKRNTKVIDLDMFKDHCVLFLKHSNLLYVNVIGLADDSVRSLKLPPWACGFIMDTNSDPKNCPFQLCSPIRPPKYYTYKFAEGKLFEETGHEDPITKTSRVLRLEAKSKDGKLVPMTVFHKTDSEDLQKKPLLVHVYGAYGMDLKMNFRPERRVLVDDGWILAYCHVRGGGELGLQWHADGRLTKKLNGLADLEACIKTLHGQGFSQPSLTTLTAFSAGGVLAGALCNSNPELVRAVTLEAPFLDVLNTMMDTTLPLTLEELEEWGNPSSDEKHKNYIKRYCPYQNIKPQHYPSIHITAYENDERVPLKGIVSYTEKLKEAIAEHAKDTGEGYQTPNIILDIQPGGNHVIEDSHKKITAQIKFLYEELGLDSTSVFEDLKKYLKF
# T cruzi repl: blocks replication of Trypanosoma cruzi. inhibition, % (concentration not given with the values). T. cruzi beta-gal in NIH3T3, luminescence, 90 h. AID 1885. 1.4% of 300,000 active;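 active = mean inhibition across valid replicates above about 55%, limit read from the data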;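 also: signal also drops with host cell toxicity which is not excluded here; higher percent means less beta-gal luminescence so fewer parasites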
#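 System – NIH/3T3 host cells with β-galactosidase reporter T. cruzi · Doses – single 50 nL compound addition per well in DMSO · Reagent – 5000 T. cruzi trypomastigotes/well · Medium – Low-serum DMEM with 2% FBS · Timing – ≥90 h infection period, 3 h prior cell attachment · Evaluation – parasite load inhibition, % · Technique – GalScreen luminescence, 60 min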
# CHOP inh: blocks CHOP induction under ER stress. AID 2732. inhibition, % at 10 µM. 3.8% of 220,000 active. CHO-K1 CHOP-promoter luciferase, tunicamycin-induced, 15-18 h;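 active = compounds that reduced the stress-induced luciferase reporter signal by more than about 70% of percent inhibition, limit read from the data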
# CSC inhib: blocks cancer stem cells. cancer stem cell-like cells viability, luminescence. inhibition, % at 7.5 µM. 1.1% of 300,000 active; in the data active = inhibition above about 75%; tested in HMLE shEcad cells
# Hits are given with their value; - = inactive; . = not tested or not shown.
SMILES,Beta cell apopt,NR3A LBD binder,PREPL inh,T cruzi repl,CHOP inh,CSC inhib
O=C(c1ccco1)N1CCN(Cc2nc3cc(Cl)ccc3c(=O)[nH]2)CC1,-,-,-,-,-,-
Cc1ccc(/C=C2\SC(=S)N(c3cccnc3)C2=O)o1,-,-,-,62.1,-,-
COc1ccc(OC)c(NC(=S)N2CCN(C(=O)C3CCCO3)CC2)c1 (stereo unspecified),-,-,.,-,.,.
Cc1nn(Cc2ccc(Cl)cc2)c(C)c1NC(=O)c1cc(-c2ccco2)on1,-,-,-,-,-,-
COc1ccc([C@H]2CC(=O)C=C(c3c(OC)cccc3OC)C2)cc1,-,-,-,.,.,-
Fc1ccc(-c2n[nH]c(=S)n2Cc2ccccc2)cc1,.,-,-,-,.,-
COc1cc(/C=C2/C(=O)NN(c3cccc(Cl)c3)C2=O)cc(OC)c1O,.,-,-,-,.,-
O=C(COC(=O)c1cccc(NS(=O)(=O)/C=C/c2ccccc2)c1)Nc1ccccc1OC(F)F,-,19,-,-,-,-
CC(C(=O)N(C1CC1)C1(C(=O)Nc2ccccc2)CCCC1)N1C(=O)c2ccccc2C1=O (stereo unspecified),-,-,-,-,73.8,-
COc1ccc(CCNC(=O)C2CCC(C(C)(C)C)CC2)cc1OC (stereo unspecified),-,-,-,-,.,-
Cc1ccc(OCCCCN2CCCCC2)c(C)c1,-,-,-,-,.,-
Cc1cc(NC(=S)NC(=O)C2CC2)ccc1Br,-,-,-,-,-,-
O=C(Nc1nc2c(s1)CN(Cc1ccccc1)CC2)C1CCC1,-,-,-,-,-,-
C/C(=N/NC(=O)c1ccc(O)cc1)c1cccc([N+](=O)[O-])c1,-,209,-,-,-,-
COc1cccc(CNS(=O)(=O)c2cc(Br)cc3c2N(C(C)=O)C(C)C3)c1 (stereo unspecified),-,12.1,-,-,-,-
COc1cccc(C(=O)NCC(=O)N2CCN(c3ccc(C(F)(F)F)cn3)CC2)c1,.,-,.,.,.,.
CCOc1cccc(C(=O)Nc2ccc3ccccc3c2)c1,-,30,-,-,.,-
N#Cc1ncc(-c2ccc3c(c2)OCCOCCOCCOCCO3)nc1C#N,-,-,-,-,-,-
C/C(=N\NC(=O)c1ccc(O)cc1)c1ccc2c(c1)Nc1ccccc1S2,-,21,-,-,-,-
CN1CCC(N(C)S(=O)(=O)c2ccc(NC(=O)COc3ccc(F)cc3)cc2)CC1,.,-,-,58,.,-
O=C(NC1CCCC1)C(c1ccncc1)N(Cc1ccccc1)C(=O)Cc1cccs1 (stereo unspecified),-,-,-,-,-,-
COc1ccc(-c2csc(NC(=O)C3CSC4(C)CCC(=O)N34)n2)c(OC)c1 (stereo unspecified),-,-,-,-,.,-
COc1ccc(S(=O)(=O)N2CCCCCC2)cc1C(=O)Nc1cccc(C)n1,-,23.2,-,-,.,-
COc1ccccc1NC(=O)c1cc2ccccc2o/c1=N\O,-,-,-,-,-,-
O=C1c2cccc3c(N4CCCCC4)ccc(c23)C(=O)N1c1cccc(O)c1,-,-,-,-,72.1,-
SMILES,Beta cell apopt,NR3A LBD binder,PREPL inh,T cruzi repl,CHOP inh,CSC inhib
Cc1ccc(CNC(=O)Cn2c(=O)c3sccc3n(Cc3ccc([N+](=O)[O-])cc3)c2=O)cc1,-,31,-,-,-,-
Nc1nonc1-n1nnc(C(=O)N/N=C/c2c(Cl)cccc2Cl)c1CN1CCOCC1,-,-,-,-,.,.
C=CCN1c2ccccc2[C@]23C[C@@H](C(=O)OC)N(C(=O)c4cccs4)C2=NC(C(=O)OC)=C(C(=O)OC)[C@H]13,-,-,-,-,-,-
CC(=O)c1ccc(OCCCC(=O)OCC(=O)Nc2ccc3[nH]c(=O)[nH]c3c2)cc1,-,-,-,-,.,-
CCCCCCC[C@@H](C/C=C/CCC(=O)N(C)C/C(=C/Cl)C/C(=C\C(=O)N1CC(OC)=CC1=O)OC)OC,-,-,-,.,.,140.0
Cc1cc(=O)[nH]c(-n2[nH]c3c(c2=O)CCCC3)n1,-,-,-,-,-,-
CC(C)c1nc(SCC(=O)Nc2ccc3c(c2)OCO3)n[nH]1,-,-,-,-,-,-
C[C@H]1CN[C@H](CCO)/C1=C\c1ccccc1,.,-,.,.,.,.
Cc1nc2ccc(NC(=O)c3cc(S(=O)(=O)N(C)c4ccccc4)ccc3Cl)cc2s1,80,-,-,-,-,-
CCCCOc1ccc2ccccc2c1C=O,-,10,-,-,-,-
Cc1ccc(/C=C/C(=O)NC2=NCCS2)cc1,-,-,-,-,-,-
CC1=NN(C(=O)c2ccc(Cn3cc([N+](=O)[O-])cn3)cc2)C(O)(C(F)(F)F)C1 (stereo unspecified),-,-,-,-,-,-
Cn1c(C2=C(O)CN(Cc3ccccc3)C2=N)nc2ccccc21,-,-,-,-,-,-
O=C(COC(=O)/C=C/c1cccc(F)c1)Nc1ccc(Cl)cn1,-,-,-,-,73,-
CCCn1ncc(CN2CCC(n3nccc3NC(=O)CCc3ccccc3)CC2)c1C,-,-,-,-,.,-
CN(C)S(=O)(=O)c1cccc(NC(=O)C2Cc3ccccc3CN2C(=O)c2ccco2)c1 (stereo unspecified),-,-,-,-,.,-
C=C1CCc2c([nH]c3ccc(OCC(C)C)cc23)C1=O,139,-,.,-,.,87
O=C1C(Nc2ccccc2)=C(N2CCCCC2)C(=O)c2ccccc21,83,-,-,-,-,-
Cc1cc(-c2ccccc2)nc(N/N=C/c2ccc([N+](=O)[O-])cc2)n1,-,24,-,-,-,-
CCCCCCC1CC(CSc2ncn[nH]2)OC1=O (stereo unspecified),-,15,-,-,-,-
O=C(NC(=S)Nc1ccc(-c2ccccc2)cc1)c1ccccc1,.,-,.,.,.,.
O=C(NC1CCCCCCC1)c1cc(COc2ccc3ncccc3c2)on1,.,-,.,-,81,.
CCCC1C2C(=O)N(c3ccccc3OC)C(=O)C2ON1c1ccccc1 (stereo unspecified),-,20,-,-,-,-
Cc1cc(C)c2nc(-c3ccncc3)cc(C(=O)N3CCN(Cc4ccccc4Cl)CC3)c2c1,.,-,-,61.1,.,-
O=C(Nc1cc(C(F)(F)F)ccc1N1CCOCC1)c1ccc(F)cc1,-,-,-,-,-,-
COC1CCN(C(=O)C2CCC(=O)N(CCc3cccc(F)c3)C2)CC1 (stereo unspecified),.,-,-,-,.,-
CN1CCN(S(=O)(=O)c2ccc(NC(=O)c3ccc(Br)o3)cc2)CC1,-,-,-,-,-,-
O=C1C(NS(=O)(=O)c2ccc(Br)cc2)=C(N2CCCCC2)C(=O)c2ccccc21,-,-,-,-,.,-
